Assay results taken from PubChem BioAssay AID588818 (Broad Institute, 2011).

Test system: ldlA[mSR-BI] cells, [3H]cholesterol efflux to HDL
Experiment: effect on free cholesterol efflux to HDL, late-stage follow-up, mechanism study for SR-BI HDL uptake inhibitor project, ldlA[mSR-BI] cells, powder samples (AID 588818)
Settings: at 1 µM; hits give low values
How it was run: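 Material: ldlA[mSR-BI] cells carrying a [3H]cholesterol label | Also added: HDL, 100 µg/mL final | Timing: 1 h compound pretreatment, 2 h HDL efflux | Measured by: Liquid scintillation counting of [3H]cholesterol in medium and cells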

SMILES | cholesterol efflux relative to neutral control
CCOC(=O)N1CCC(NC(=O)c2ccc3c(c2)N(Cc2ccc(F)cc2)CCS3)CC1 | 14.1%
O=C(Nc1ccc(-c2nc3cc(NC(=O)c4ccc(NC(=O)c5cccc6ccccc56)cc4)ccc3[nH]2)cc1)c1ccc(NC(=O)c2cccc3ccccc23)cc1 | 10.3%
COc1ccc(-c2nnn(CC(=O)N(C3CCCCC3)C(C)C(=O)NC3CCCC3)n2)cc1OC (stereo not given) | 13.1%
O=C(Nc1ccc(-c2nc3cc(NC(=O)c4ccccc4[N+](=O)[O-])ccc3o2)cc1)c1ccccc1[N+](=O)[O-] | 5.29%
CCC(=O)N1CCc2cc(-c3csc(NC(=O)c4ccco4)n3)ccc21 | 11.5%
